What was measured:
[1] = Displacement of […] from imidazoline I2 receptor in Sprague-Dawley rat kidney membranes after 45 mins by liquid scintillation counting; format: cell membranes, Membrane
[2] = biological target: T1, Adrenergic receptor alpha-2 (Rattus norvegicus, UniProt P22086+P19328+P22909); test: Displacement of [3H]RX821002 from alpha2-adrenoceptor in Sprague-Dawley rat brain membranes after 45 mins by liquid scintillation counting; format: cell membranes, Membrane
T1 sequence (P22086 whole entry): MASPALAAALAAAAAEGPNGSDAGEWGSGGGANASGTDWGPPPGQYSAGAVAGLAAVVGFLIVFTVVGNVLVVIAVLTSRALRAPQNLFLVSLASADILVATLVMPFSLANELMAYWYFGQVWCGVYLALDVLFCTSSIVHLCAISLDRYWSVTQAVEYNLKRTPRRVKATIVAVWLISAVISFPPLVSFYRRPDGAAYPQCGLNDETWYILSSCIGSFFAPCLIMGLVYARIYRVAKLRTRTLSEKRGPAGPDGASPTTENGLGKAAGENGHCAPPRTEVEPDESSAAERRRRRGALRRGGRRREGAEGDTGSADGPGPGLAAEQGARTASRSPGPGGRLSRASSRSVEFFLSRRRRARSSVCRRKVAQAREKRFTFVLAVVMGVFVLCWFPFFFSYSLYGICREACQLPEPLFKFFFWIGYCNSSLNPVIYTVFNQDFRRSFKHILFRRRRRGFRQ
T1 sequence (P19328 whole entry): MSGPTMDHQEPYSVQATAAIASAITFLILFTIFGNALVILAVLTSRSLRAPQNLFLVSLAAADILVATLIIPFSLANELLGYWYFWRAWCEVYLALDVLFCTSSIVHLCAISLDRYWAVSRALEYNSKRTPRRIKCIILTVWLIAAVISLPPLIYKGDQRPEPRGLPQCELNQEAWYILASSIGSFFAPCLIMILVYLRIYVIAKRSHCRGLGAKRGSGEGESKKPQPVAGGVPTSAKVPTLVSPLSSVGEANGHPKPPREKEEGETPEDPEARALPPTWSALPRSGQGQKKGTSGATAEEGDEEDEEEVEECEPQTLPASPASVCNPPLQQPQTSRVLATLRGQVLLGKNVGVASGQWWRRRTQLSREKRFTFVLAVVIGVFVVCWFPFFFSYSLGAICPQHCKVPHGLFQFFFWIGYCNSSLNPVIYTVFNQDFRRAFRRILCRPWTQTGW
T1 sequence (P22909 whole entry): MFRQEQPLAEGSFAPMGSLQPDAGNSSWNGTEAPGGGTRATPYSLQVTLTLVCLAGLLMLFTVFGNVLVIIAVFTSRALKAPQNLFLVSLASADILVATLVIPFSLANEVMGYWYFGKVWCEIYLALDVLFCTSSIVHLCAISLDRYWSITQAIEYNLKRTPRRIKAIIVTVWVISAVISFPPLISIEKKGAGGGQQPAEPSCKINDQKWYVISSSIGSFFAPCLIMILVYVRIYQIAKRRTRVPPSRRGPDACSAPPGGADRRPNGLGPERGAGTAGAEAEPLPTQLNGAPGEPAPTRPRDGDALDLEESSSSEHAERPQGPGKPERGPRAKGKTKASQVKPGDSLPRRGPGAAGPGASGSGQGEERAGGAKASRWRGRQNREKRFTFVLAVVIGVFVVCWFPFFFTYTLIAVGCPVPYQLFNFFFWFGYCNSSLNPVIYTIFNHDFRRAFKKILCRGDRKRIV
Summary of the method: (§1)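 Crude P2 membranes from brains of male Sprague-Dawley rats (250–280 g), 0.2–0.3 mg protein. Radioligand 1 nM [3H]RX821002 (α2) or [3H]prazosin (α1); 11 concentrations of compound, 0.1 nM–100 µM. Non-specific binding: 10 µM rauwolscine (α2) or 10 µM phenylephrine (α1). Triplicate incubation, RT, 45 min. PEI-soaked glass-fibre filtration, then scintillation counting. Ki by Cheng-Prusoff; 3–4 experiments, or one for low-affinity compounds.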

[3] = biological target: T2, Adrenergic receptor alpha-1 (Rattus norvegicus, UniProt P15823+P23944+P43140); test: Displacement of [3H]prazosin from alpha1-adrenoceptor in Sprague-Dawley rat brain membranes after 45 mins by liquid scintillation counting; format: cell membranes, Membrane; summary of the method: as §1
T2 sequence (P15823 whole entry): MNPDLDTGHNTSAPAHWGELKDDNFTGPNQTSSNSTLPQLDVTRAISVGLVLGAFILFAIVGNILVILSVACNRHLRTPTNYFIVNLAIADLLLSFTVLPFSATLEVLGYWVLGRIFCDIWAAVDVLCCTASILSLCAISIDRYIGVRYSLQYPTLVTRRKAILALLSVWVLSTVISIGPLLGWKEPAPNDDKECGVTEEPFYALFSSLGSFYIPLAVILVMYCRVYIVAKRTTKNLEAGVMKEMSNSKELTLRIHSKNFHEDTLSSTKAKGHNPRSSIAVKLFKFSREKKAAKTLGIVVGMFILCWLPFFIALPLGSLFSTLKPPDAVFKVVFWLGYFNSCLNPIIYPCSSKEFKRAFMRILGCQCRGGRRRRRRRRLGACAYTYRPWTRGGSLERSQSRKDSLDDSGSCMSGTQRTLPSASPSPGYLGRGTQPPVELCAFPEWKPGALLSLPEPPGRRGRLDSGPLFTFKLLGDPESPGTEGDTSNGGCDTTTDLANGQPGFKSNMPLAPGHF
T2 sequence (P23944 whole entry): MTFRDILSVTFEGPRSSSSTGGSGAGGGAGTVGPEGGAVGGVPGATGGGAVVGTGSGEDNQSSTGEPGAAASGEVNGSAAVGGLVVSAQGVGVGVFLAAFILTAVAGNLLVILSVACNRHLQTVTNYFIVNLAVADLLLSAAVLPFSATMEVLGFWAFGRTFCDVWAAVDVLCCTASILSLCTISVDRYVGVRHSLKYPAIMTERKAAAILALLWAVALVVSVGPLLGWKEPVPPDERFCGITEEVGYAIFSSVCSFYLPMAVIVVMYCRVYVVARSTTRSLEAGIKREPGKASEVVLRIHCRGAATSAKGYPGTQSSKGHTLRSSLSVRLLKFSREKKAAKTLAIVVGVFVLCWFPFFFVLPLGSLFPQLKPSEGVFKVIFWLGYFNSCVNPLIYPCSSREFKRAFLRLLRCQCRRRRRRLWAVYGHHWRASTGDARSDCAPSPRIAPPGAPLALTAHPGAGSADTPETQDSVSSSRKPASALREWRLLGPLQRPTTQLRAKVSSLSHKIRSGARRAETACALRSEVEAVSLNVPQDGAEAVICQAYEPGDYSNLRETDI
T2 sequence (P43140 whole entry): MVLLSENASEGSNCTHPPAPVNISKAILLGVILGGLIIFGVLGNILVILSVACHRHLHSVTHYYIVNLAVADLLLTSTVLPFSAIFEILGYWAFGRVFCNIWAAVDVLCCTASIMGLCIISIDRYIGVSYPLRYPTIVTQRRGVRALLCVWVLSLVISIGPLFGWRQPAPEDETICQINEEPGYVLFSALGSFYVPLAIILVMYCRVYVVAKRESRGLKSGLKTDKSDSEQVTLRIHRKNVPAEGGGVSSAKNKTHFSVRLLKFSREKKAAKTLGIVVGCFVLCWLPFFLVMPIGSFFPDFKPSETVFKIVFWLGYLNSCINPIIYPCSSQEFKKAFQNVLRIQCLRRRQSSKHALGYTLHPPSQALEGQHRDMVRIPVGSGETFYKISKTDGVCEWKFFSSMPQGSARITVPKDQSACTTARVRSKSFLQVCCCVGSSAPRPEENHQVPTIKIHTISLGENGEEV

Nischarin = Nischarin (Rattus norvegicus, UniProt Q4G017); test: Displacement of […] from imidazoline I1 receptor in Sprague-Dawley rat kidney membranes after 45 mins by liquid scintillation counting; format: cell membranes, Membrane
Sequence of Nischarin (Q4G017 whole entry): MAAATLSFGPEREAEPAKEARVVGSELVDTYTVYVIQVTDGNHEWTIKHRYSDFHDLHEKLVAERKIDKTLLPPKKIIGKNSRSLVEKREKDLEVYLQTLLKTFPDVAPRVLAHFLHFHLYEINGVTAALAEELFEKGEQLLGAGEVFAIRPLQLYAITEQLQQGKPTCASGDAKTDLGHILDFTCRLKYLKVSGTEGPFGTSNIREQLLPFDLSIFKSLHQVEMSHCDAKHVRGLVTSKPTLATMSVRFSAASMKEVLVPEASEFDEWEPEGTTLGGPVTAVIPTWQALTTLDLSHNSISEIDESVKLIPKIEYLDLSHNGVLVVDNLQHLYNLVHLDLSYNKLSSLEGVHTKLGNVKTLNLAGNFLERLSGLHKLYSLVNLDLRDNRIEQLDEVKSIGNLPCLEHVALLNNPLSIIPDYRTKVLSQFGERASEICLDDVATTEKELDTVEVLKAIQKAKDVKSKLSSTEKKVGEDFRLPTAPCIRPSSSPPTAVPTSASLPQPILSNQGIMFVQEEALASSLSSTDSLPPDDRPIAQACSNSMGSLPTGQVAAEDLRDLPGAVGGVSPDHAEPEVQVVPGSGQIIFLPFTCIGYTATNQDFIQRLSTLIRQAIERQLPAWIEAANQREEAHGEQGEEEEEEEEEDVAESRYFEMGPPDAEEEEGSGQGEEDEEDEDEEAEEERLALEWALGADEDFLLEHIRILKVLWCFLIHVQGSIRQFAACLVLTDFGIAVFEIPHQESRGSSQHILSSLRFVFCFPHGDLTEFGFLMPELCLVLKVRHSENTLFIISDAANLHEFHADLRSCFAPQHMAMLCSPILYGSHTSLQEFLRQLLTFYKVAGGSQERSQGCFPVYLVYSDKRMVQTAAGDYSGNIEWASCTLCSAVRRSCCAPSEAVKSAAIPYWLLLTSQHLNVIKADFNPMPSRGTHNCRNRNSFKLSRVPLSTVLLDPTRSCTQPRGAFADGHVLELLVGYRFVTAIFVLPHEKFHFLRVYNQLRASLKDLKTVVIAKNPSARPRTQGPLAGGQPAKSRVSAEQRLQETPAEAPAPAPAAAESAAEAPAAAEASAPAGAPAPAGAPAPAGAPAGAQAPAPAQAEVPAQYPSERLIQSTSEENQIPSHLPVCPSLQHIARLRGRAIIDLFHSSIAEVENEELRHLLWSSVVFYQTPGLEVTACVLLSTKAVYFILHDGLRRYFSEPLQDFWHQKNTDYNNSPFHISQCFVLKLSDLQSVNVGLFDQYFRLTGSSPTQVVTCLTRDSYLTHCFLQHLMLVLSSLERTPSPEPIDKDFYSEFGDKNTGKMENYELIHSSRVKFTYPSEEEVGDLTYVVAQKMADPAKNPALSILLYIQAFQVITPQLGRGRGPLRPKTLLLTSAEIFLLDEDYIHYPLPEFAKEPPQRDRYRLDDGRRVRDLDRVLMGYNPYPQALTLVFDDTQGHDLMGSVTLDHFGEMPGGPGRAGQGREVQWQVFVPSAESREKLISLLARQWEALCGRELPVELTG

[4] = biological target: T3, Alpha-2A adrenergic receptor (Homo sapiens, UniProt P08913); test: Agonist activity at human alpha2A adrenoceptor expressed in CHO-K1 cells after 30 mins by [35S]GTPgammaS binding assay; format: functional, cell-based
T3 sequence (P08913 whole entry): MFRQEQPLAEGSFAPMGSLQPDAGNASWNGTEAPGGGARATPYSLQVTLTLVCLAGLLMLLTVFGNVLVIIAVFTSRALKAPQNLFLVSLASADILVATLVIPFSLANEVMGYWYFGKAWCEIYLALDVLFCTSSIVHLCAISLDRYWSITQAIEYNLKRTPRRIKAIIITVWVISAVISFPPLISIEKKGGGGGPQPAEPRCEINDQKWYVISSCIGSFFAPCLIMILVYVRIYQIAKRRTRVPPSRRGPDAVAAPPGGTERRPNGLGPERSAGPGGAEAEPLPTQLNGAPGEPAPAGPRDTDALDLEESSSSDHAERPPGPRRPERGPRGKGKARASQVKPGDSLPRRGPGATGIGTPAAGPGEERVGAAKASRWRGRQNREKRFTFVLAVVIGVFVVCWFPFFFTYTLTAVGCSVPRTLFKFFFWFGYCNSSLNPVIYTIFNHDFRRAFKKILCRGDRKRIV
Summary of the method: (§2)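 Membranes from CHO cells stably expressing human α2A-AR (5 µg protein) were incubated with 7 or 8 serial dilutions of compound and 0.1 nM [35S]GTPγS. Buffer: 25 mM Tris, 1 mM EDTA, 5 mM MgCl2, 20 mM NaCl, 1 µM GDP, 1 mM DTT, 30 µM ascorbic acid, pH 7.4. Incubation 30 min at RT, then vacuum filtration and scintillation counting. Run in duplicate, at least 3 repeats.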

[5] = biological target: T3, Alpha-2A adrenergic receptor; test: Displacement of [3H]RS-79948-197 from human alpha2A adrenoceptor expressed in CHO-K1 cells after 45 mins by liquid scintillation counting; format: cell-based
Summary of the method: (§3)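 Membranes from CHO-K1 cells stably expressing each human α2-AR subtype (6–10 µg protein). Used 0.2 nM [3H]RS-79948-197 and 8 serial dilutions of competitor in 50 mM potassium phosphate, pH 7.4. Non-specific binding defined with 100 µM oxymetazoline. Filtration, then scintillation counting. Run in duplicate, at least 3 repeats. One-site nonlinear fit; IC50 converted to Ki by Cheng-Prusoff.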

[6] = biological target: T4, Alpha-2B adrenergic receptor (Homo sapiens, UniProt P18089); test: Displacement of [3H]RS-79948-197 from human alpha2B adrenoceptor expressed in CHO-K1 cells after 45 mins by liquid scintillation counting; format: cell-based; summary of the method: as §3
T4 sequence (P18089 whole entry): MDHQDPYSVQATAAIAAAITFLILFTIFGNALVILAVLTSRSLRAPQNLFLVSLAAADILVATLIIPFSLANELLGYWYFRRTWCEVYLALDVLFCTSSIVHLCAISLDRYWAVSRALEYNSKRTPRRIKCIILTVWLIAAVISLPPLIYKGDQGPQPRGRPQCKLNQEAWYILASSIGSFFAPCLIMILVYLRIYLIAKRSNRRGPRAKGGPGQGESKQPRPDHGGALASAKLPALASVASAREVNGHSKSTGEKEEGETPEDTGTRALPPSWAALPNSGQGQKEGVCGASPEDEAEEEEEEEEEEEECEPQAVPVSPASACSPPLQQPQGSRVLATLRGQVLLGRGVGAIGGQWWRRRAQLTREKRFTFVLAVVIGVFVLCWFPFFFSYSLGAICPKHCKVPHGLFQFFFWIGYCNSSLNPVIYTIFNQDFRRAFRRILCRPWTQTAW

[7] = biological target: T5, Alpha-2A adrenergic receptor (Homo sapiens) (UniProt P08913); test: Intrinsic activity at human alpha2A adrenoceptor expressed in CHO-K1 cells after 30 mins by [35S]GTPgammaS binding assay relative to norepinephrine; format: functional, cell-based; summary of the method: as §2
T5 sequence (whole entry): T3 sequence (P08913 whole entry)

[8] = biological target: T6, Alpha-2C adrenergic receptor (Homo sapiens, UniProt P18825); test: Displacement of [3H]RS-79948-197 from human alpha2C adrenoceptor expressed in CHO-K1 cells after 45 mins by liquid scintillation counting; format: cell-based; summary of the method: as §3
T6 sequence (P18825 whole entry): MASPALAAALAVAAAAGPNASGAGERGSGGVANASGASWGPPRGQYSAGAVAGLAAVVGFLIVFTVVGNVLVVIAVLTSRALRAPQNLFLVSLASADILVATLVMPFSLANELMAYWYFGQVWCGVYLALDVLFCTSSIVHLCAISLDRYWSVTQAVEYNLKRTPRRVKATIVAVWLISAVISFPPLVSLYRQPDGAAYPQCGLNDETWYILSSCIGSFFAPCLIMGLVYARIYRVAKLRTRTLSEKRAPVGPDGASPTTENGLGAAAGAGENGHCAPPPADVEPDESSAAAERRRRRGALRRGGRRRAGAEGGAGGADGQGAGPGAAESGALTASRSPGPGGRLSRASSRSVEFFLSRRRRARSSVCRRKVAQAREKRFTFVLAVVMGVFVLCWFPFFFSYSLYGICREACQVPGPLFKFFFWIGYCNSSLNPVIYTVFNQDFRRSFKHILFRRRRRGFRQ

SMILES: Fc1c(F)c(F)c2c(cnn2N=C2NCCN2)c1F
- Ki [1]: 22.7 µM
- Ki [2]: 3.717 µM
- Ki [3]: 19.793 µM
- IC50 (Nischarin): 5.83 µM

SMILES: Fc1cccc2c1cnn2CC1=NCCN1
- Ki [1]: 0.0219 µM
- Ki [2]: 0.1873 µM
- Ki [3]: 0.5347 µM
- IC50 (Nischarin): 1.77 µM

SMILES: c1ccc2c(c1)cnn2N=C1NCCN1 [MARSANIDINE]
- EC50 [4]: 0.0933 µM
- Ki [5]: 0.052 µM
- Ki [1]: 16.9 µM
- Ki [2]: 0.01405 µM
- Ki [6]: 0.079 µM
- Intrinsic activity [7]: 14%
- Ki [8]: 0.64 µM

SMILES: Fc1cccc2c1cnn2N=C1NCCN1
- Ki [1]: 6.18 µM
- Ki [2]: 0.416 µM
- Ki [3]: 3.807 µM
- IC50 (Nischarin): 14.8 µM

— ChEMBL document CHEMBL3351639, “Fluorinated analogues of marsanidine, a highly α2-AR/imidazoline I1 binding site-selective hypotensive agent. Synthesis and biological activities” (Eur J Med Chem, 2014)
